Test results as given in ChEMBL document CHEMBL1641436, “Synthesis of sugar-amino acid-nucleosides as potential glycosyltransferase inhibitors” (Bioorg Med Chem, 2011).

These compounds were tested against T1, Galactofuranosyltransferase GlfT2 (Mycobacterium tuberculosis) (UniProt O53585) (assay: Inhibition of Mycobacterium tuberculosis GIFT2 at 4 mM at pH7.6 by spectrophotometric assay).
T1 sequence (whole entry): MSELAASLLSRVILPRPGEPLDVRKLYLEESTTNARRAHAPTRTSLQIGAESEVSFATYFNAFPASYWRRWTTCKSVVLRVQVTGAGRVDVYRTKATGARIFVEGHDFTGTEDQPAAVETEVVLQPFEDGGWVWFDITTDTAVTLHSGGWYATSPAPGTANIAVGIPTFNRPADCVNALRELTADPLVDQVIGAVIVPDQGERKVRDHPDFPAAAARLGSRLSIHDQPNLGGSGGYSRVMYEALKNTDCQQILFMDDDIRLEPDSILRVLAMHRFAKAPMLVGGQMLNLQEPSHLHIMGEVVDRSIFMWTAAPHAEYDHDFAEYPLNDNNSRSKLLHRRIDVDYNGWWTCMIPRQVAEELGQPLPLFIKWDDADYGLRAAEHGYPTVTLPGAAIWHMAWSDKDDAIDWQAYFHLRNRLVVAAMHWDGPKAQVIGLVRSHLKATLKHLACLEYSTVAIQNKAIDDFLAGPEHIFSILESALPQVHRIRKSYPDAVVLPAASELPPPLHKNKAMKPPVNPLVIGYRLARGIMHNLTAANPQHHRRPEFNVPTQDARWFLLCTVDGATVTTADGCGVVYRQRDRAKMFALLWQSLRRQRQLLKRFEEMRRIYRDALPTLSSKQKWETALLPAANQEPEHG
In short: (§1)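 Coupled PK/LDH spectrophotometric assay of GlfT2. Mix contained 100 mM MOPS pH 7.6, 50 mM KCl, 20 mM MgCl2, 1.1 mM NADH, 3.5 mM PEP, 3.75 U PK and 16.8 U LDH, with β-D-Galf-(1→5)-β-D-Galf-(1→6)-β-D-Galf-octyl as acceptor. Diluted GlfT2 was added to start the reaction at 37 °C, with A340 read every 10–15 s. Closest duplicate velocities were blank-corrected and expressed as % of mean control.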
In the case of `NC(=O)CC[C@H](NC(=O)C[C@H]1O[C@H](CO)[C@H](O)[C@H](O)[C@H]1O)C(=O)NC[C@H]1O[C@@H](N2CCC(=O)NC2=O)[C@H](O)[C@@H]1O`, the inhibition is reported as < 10%.
For `NC(=O)CC[C@H](NC(=O)C[C@H]1O[C@H](CO)[C@H](O)[C@H](O)[C@H]1O)C(=O)NC[C@H]1O[C@@H](n2ccc(=O)[nH]c2=O)[C@H](O)[C@@H]1O`, the inhibition was < 10%.
Compound `O=C(C[C@H]1O[C@H](CO)[C@H](O)[C@H](O)[C@H]1O)N[C@@H](Cc1c[nH]c2ccccc12)C(=O)NC[C@H]1O[C@@H](n2ccc(=O)[nH]c2=O)[C@H](O)[C@@H]1O` has an inhibition of 75%.
`O=C1CCN([C@@H]2O[C@H](CNC(=O)[C@H](Cc3c[nH]c4ccccc34)NC(=O)C[C@H]3O[C@H](CO)[C@H](O)[C@H](O)[C@H]3O)[C@@H](O)[C@H]2O)C(=O)N1` was tested, and the inhibition was 53%.
In the case of `O=C(C[C@H]1O[C@H](CO)[C@H](O)[C@H](O)[C@H]1O)N[C@@H](Cc1cnc[nH]1)C(=O)NC[C@H]1O[C@@H](n2ccc(=O)[nH]c2=O)[C@H](O)[C@@H]1O`, the inhibition is reported as 79%.
`O=C1CCN([C@@H]2O[C@H](CNC(=O)[C@H](Cc3cnc[nH]3)NC(=O)C[C@H]3O[C@H](CO)[C@H](O)[C@H](O)[C@H]3O)[C@@H](O)[C@H]2O)C(=O)N1` showed an inhibition of 18%.

Each compound was assayed against T2, Galactofuranosyltransferase GlfT2 (Mycobacterium tuberculosis, UniProt O53585) (assay: Inhibition of Mycobacterium tuberculosis GIFT2 at pH7.6 by spectrophotometric assay).
T2 sequence (O53585 whole entry): T1 sequence (whole entry)
`O=C(C[C@H]1O[C@H](CO)[C@H](O)[C@H](O)[C@H]1O)N[C@@H](Cc1cnc[nH]1)C(=O)NC[C@H]1O[C@@H](n2ccc(=O)[nH]c2=O)[C@H](O)[C@@H]1O` gave an IC50 of 332 µM.

The compounds below were run against T1, Galactofuranosyltransferase GlfT2 (Mycobacterium tuberculosis) (assay: Inhibition of Mycobacterium tuberculosis GIFT2 at 2 mM at pH7.6 by spectrophotometric assay).
In short: as §1
For `O=C(C[C@H]1O[C@@H](CO)[C@H](O)[C@H]1O)N[C@@H](Cc1c[nH]c2ccccc12)C(=O)NC[C@H]1O[C@@H](n2ccc(=O)[nH]c2=O)[C@H](O)[C@@H]1O`, the inhibition was 30%.
In the case of `O=C1CCN([C@@H]2O[C@H](CNC(=O)[C@H](Cc3cnc[nH]3)NC(=O)C[C@H]3O[C@@H](CO)[C@H](O)[C@H]3O)[C@@H](O)[C@H]2O)C(=O)N1`, the inhibition is reported as < 10%.
`O=C(C[C@@H]1O[C@@H](CO)[C@H](O)[C@H]1O)N[C@@H](Cc1c[nH]c2ccccc12)C(=O)NC[C@H]1O[C@@H](n2ccc(=O)[nH]c2=O)[C@H](O)[C@@H]1O` was tested, and the inhibition was < 10%.
In the case of `O=C(C[C@@H]1O[C@@H](CO)[C@H](O)[C@H]1O)N[C@@H](Cc1cnc[nH]1)C(=O)NC[C@H]1O[C@@H](n2ccc(=O)[nH]c2=O)[C@H](O)[C@@H]1O`, the inhibition is reported as 14%.
`O=C1CCN([C@@H]2O[C@H](CNC(=O)[C@H](Cc3c[nH]c4ccccc34)NC(=O)C[C@@H]3O[C@@H](CO)[C@H](O)[C@H]3O)[C@@H](O)[C@H]2O)C(=O)N1` was tested, and the inhibition was < 10%.
`O=C1CCN([C@@H]2O[C@H](CNC(=O)[C@H](Cc3c[nH]c4ccccc34)NC(=O)C[C@H]3O[C@@H](CO)[C@H](O)[C@H]3O)[C@@H](O)[C@H]2O)C(=O)N1` was tested, and the inhibition was < 10%.
With `O=C(C[C@H]1O[C@@H](CO)[C@H](O)[C@H]1O)N[C@@H](Cc1cnc[nH]1)C(=O)NC[C@H]1O[C@@H](n2ccc(=O)[nH]c2=O)[C@H](O)[C@@H]1O` the inhibition was 37%.
With `O=C1CCN([C@@H]2O[C@H](CNC(=O)[C@H](Cc3cnc[nH]3)NC(=O)C[C@@H]3O[C@@H](CO)[C@H](O)[C@H]3O)[C@@H](O)[C@H]2O)C(=O)N1` the inhibition was < 10%.
